In brackets after ≈: the same amount, converted by molar mass.
What was measured:
[1] = tested on: Staphylococcus haemolyticus; assay: Antimicrobial activity against Staphylococcus haemolyticus 1949819 B-M isolated from patient with pyelonephritis assessed as >3-log reduction in urinary bacterial titer after 16 hrs; type: functional, Urine
[2] = tested on: Escherichia coli; assay: Antimicrobial activity against Escherichia coli 2062717 B-P isolated from patient with pyelonephritis assessed as >3-log reduction in urinary bacterial titer after 20 hrs; type: functional, Urine
[3] = tested on: Escherichia coli; assay: Antimicrobial activity against Escherichia coli 1821385 B-C isolated from patient with pyelonephritis assessed as >3-log reduction in urinary bacterial titer after 16 hrs; type: functional, Urine
How it was run: (§1)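 Urine was collected on day 3 of i.v. therapy (steady state) over 4-h intervals from infusion start (0–4 to 20–24 h), stored at –80°C and sterile filtered. It was serially diluted twofold (1:0 up to 1:131,072) in the patient's own pre-dose drug-free urine. Microdilution used a final inoculum of 1.0 x 10^6 to 9.5 x 10^6 CFU/ml, incubated 18 h at 37°C in air. 10 µl was subcultured onto 5% blood Columbia agar for 24 h at 37°C. The bactericidal endpoint was >99.9% (>3-log) kill, reported as a reciprocal titer.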

[4] = tested on: Escherichia coli; assay: Antimicrobial activity against Escherichia coli 1949825 B-K isolated from patient with pyelonephritis assessed as >3-log reduction in urinary bacterial titer after 8 hrs; type: functional, Urine
How it was run: (§2)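 Patient urine was collected on day 3 of i.v. therapy (steady state) over 4-h intervals after infusion start, stored at –80°C, and sterile filtered. It was twofold serially diluted (1:0 to 1:131,072) in the patient's own pre-dose drug-free urine, inoculated to 1.0 x 10^6–9.5 x 10^6 CFU/ml, and incubated for 18 h at 37°C. Subcultures were grown on blood agar for 24 h. The UBT is the reciprocal of the highest dilution giving >99.9% kill.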

[5] = tested on: Escherichia coli; assay: Antimicrobial activity against Escherichia coli 1821385 B-C isolated from patient with pyelonephritis assessed as >3-log reduction in urinary bacterial titer after 12 hrs; type: functional, Urine; how it was run: as §1
[6] = tested on: Escherichia coli; assay: Antimicrobial activity against Escherichia coli 2062717 B-P isolated from patient with pyelonephritis assessed as >3-log reduction in urinary bacterial titer after 16 hrs; type: functional, Urine; how it was run: as §2
[7] = tested on: Escherichia coli; assay: Antimicrobial activity against Escherichia coli 1780063 B-A isolated from patient with pyelonephritis assessed as >3-log reduction in urinary bacterial titer after 16 hrs; type: functional, Urine
How it was run: (§3)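 Urine was collected before dosing and on day 3 of i.v. therapy (steady state), in 4-h intervals from infusion start (0–4 to 20–24 h), stored at −80°C and sterile filtered. It was serially diluted twofold (1:0 to 1:131,072) in the patient's drug-free pre-dose urine. Microdilution used an inoculum of 1.0 x 10^6–9.5 x 10^6 CFU/ml, incubated 18 h at 37°C, then subcultured 24 h on blood agar. The endpoint was >99.9% kill, reported as reciprocal titer.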

[8] = tested on: Escherichia coli; assay: Antimicrobial activity against Escherichia coli 1949825 B-K isolated from patient with pyelonephritis assessed as >3-log reduction in urinary bacterial titer after 4 hrs; type: functional, Urine; how it was run: as §2
[9] = tested on: Escherichia coli; assay: Antimicrobial activity against Escherichia coli 1949826 B-L isolated from patient with pyelonephritis assessed as >3-log reduction in urinary bacterial titer after 16 hrs; type: functional, Urine; how it was run: as §2
[10] = T>MIC in Pseudomonas aeruginosa infected in thigh of neutropenic mouse at 500 mg/kg, iv administered every 8 hrs; type: functional
[11] = tested on: Escherichia coli; assay: Antimicrobial activity against Escherichia coli 1949825 B-K isolated from patient with pyelonephritis by Etest; type: functional
[12] = tested on: Escherichia coli; assay: Antimicrobial activity against Escherichia coli 1949825 B-K isolated from patient with pyelonephritis assessed as >3-log reduction in urinary bacterial titer after 12 hrs; type: functional, Urine; how it was run: as §2
[13] = tested on: Escherichia coli; assay: Antimicrobial activity against Escherichia coli 1889645 B-I isolated from patient with pyelonephritis by Etest; type: functional
[14] = tested on: Escherichia coli; assay: Antimicrobial activity against Escherichia coli 1889646 B-F isolated from patient with pyelonephritis assessed as >3-log reduction in urinary bacterial titer after 12 hrs; type: functional, Urine; how it was run: as §1
[15] = tested on: Escherichia coli; assay: Antimicrobial activity against Escherichia coli 1889646 B-F isolated from patient with pyelonephritis assessed as >3-log reduction in urinary bacterial titer after 24 hrs; type: functional, Urine; how it was run: as §1
[16] = tested on: Escherichia coli; assay: Antimicrobial activity against Escherichia coli 1821385 B-C isolated from patient with pyelonephritis by Etest; type: functional
[17] = tested on: Staphylococcus aureus; assay: Antimicrobial activity against Staphylococcus aureus 1889640 A-Z isolated from patient with pyelonephritis assessed as >3-log reduction in urinary bacterial titer after 24 hrs; type: functional, Urine
[18] = tested on: Escherichia coli; assay: Antimicrobial activity against Escherichia coli 1821386 B-D isolated from patient with pyelonephritis assessed as >3-log reduction in urinary bacterial titer after 12 hrs; type: functional, Urine; how it was run: as §1
[19] = tested on: Staphylococcus epidermidis; assay: Antimicrobial activity against Staphylococcus epidermidis 2297262-9 B-V isolated from patient with pyelonephritis assessed as >3-log reduction in urinary bacterial titer after 12 hrs; type: functional, Urine
[20] = tested on: Staphylococcus epidermidis; assay: Antimicrobial activity against Staphylococcus epidermidis 2297262-9 B-V isolated from patient with pyelonephritis by Etest; type: functional
[21] = tested on: Enterococcus faecalis; assay: Antimicrobial activity against Enterococcus faecalis 2297262-10 B-V isolated from patient with pyelonephritis assessed as >3-log reduction in urinary bacterial titer after 12 hrs; type: functional, Urine; how it was run: as §3
[22] = tested on: Escherichia coli; assay: Antimicrobial activity against Escherichia coli 1889647 B-H isolated from patient with pyelonephritis by Etest; type: functional
[23] = tested on: Escherichia coli; assay: Antimicrobial activity against Escherichia coli 1889647 B-H isolated from patient with pyelonephritis assessed as >3-log reduction in urinary bacterial titer after 4 hrs; type: functional, Urine; how it was run: as §1
[24] = tested on: Staphylococcus aureus; assay: Antimicrobial activity against Staphylococcus aureus 2215767-9 B-S isolated from patient with pyelonephritis by Etest; type: functional
[25] = tested on: Escherichia coli; assay: Antimicrobial activity against Escherichia coli 2062716 B-R isolated from patient with pyelonephritis assessed as >3-log reduction in urinary bacterial titer after 8 hrs; type: functional, Urine; how it was run: as §2
[26] = tested on: Escherichia coli; assay: Antimicrobial activity against Escherichia coli 1780064 A-X isolated from patient with pyelonephritis assessed as >3-log reduction in urinary bacterial titer after 16 hrs; type: functional, Urine; how it was run: as §3
[27] = tested on: Pseudomonas aeruginosa; assay: Antimicrobial activity against Pseudomonas aeruginosa 2062713 B-Q isolated from patient with pyelonephritis assessed as >3-log reduction in urinary bacterial titer after 8 hrs; type: functional, Urine
[28] = tested on: Escherichia coli; assay: Antimicrobial activity against Escherichia coli 1655646 A-Y isolated from patient with pyelonephritis assessed as >3-log reduction in urinary bacterial titer after 16 hrs; type: functional, Urine; how it was run: as §3
[29] = tested on: Escherichia coli; assay: Antimicrobial activity against Escherichia coli 1821386 B-D isolated from patient with pyelonephritis assessed as >3-log reduction in urinary bacterial titer after 4 hrs; type: functional, Urine; how it was run: as §1
[30] = tested on: Escherichia coli; assay: Antimicrobial activity against Escherichia coli 1889647 B-H isolated from patient with pyelonephritis assessed as >3-log reduction in urinary bacterial titer after 20 hrs; type: functional, Urine; how it was run: as §1
[31] = tested on: Pseudomonas aeruginosa; assay: Antimicrobial activity against Pseudomonas aeruginosa 2062713 B-Q isolated from patient with pyelonephritis assessed as >3-log reduction in urinary bacterial titer after 4 hrs; type: functional, Urine
[32] = tested on: Staphylococcus aureus; assay: Antimicrobial activity against Staphylococcus aureus 2215767-9 B-S isolated from patient with pyelonephritis assessed as >3-log reduction in urinary bacterial titer after 16 hrs; type: functional, Urine
[33] = tested on: Serratia marcescens; assay: Antimicrobial activity against Serratia marcescens 2297260 B-U isolated from patient with pyelonephritis assessed as >3-log reduction in urinary bacterial titer after 24 hrs; type: functional, Urine
[34] = tested on: Staphylococcus aureus; assay: Antimicrobial activity against Staphylococcus aureus 1889640 A-Z isolated from patient with pyelonephritis assessed as >3-log reduction in urinary bacterial titer after 4 hrs; type: functional, Urine
[35] = tested on: Escherichia coli; assay: Antimicrobial activity against Escherichia coli 1780064 A-X isolated from patient with pyelonephritis assessed as >3-log reduction in urinary bacterial titer after 4 hrs; type: functional, Urine; how it was run: as §1

## C[C@@H](O)[C@H]1C(=O)N2C(C(=O)O)=C(S[C@@H]3CN[C@H](CNS(N)(=O)=O)C3)[C@H](C)[C@H]12 [DORIPENEM]
[1]
  urinary bactericidal titer: 128 reciprocal titer
[2]
  urinary bactericidal titer: 32800 reciprocal titer
[3]
  urinary bactericidal titer: 8192 reciprocal titer
[4]
  urinary bactericidal titer: 4096 reciprocal titer
[5]
  urinary bactericidal titer: 32800 reciprocal titer
[6]
  urinary bactericidal titer: 512 reciprocal titer
[7]
  urinary bactericidal titer: 1024 reciprocal titer
[8]
  urinary bactericidal titer: 16400 reciprocal titer
[9]
  urinary bactericidal titer: 32800
[10]
  fT>MIC: 20%
[11]
  MIC: 0.03 µg/mL (≈ 0.0713 µM)
[12]
  urinary bactericidal titer: 8192 reciprocal titer
[13]
  MIC: 0.03 µg/mL (≈ 0.0713 µM)
[14]
  urinary bactericidal titer: 32800 reciprocal titer
[15]
  urinary bactericidal titer: 65500 reciprocal titer
[16]
  MIC: 0.03 µg/mL (≈ 0.0713 µM)

## C[C@H]1COc2c(N3CCN(C)CC3)c(F)cc3c(=O)c(C(=O)O)cn1c23.C[C@H]1COc2c(N3CCN(C)CC3)c(F)cc3c(=O)c(C(=O)O)cn1c23.O [LEVOFLOXACIN]
[17]
  urinary bactericidal titer: 64 reciprocal titer
[18]
  urinary bactericidal titer: 2048 reciprocal titer
[19]
  urinary bactericidal titer: 4 reciprocal titer
[20]
  MIC: > 32 µg/mL
[21]
  urinary bactericidal titer: 0 reciprocal titer
[22]
  MIC: < 0.03 µg/mL
[23]
  urinary bactericidal titer: 2048 reciprocal titer
[24]
  MIC: > 32 µg/mL
[25]
  urinary bactericidal titer: 512 reciprocal titer
[26]
  urinary bactericidal titer: 128 reciprocal titer
[27]
  urinary bactericidal titer: 4 reciprocal titer
[28]
  urinary bactericidal titer: 1024 reciprocal titer
[29]
  urinary bactericidal titer: 2048 reciprocal titer
[30]
  urinary bactericidal titer: 512 reciprocal titer
[31]
  urinary bactericidal titer: 8 reciprocal titer
[32]
  urinary bactericidal titer: 0 reciprocal titer
[33]
  urinary bactericidal titer: 32 reciprocal titer
[34]
  urinary bactericidal titer: 256 reciprocal titer
[35]
  urinary bactericidal titer: 1024 reciprocal titer
